Compound activity as filed in PubChem BioAssay.
CendR NRP1 mod – modulators of CendR peptide binding to NRP-1, primary screen, biochemical, fluorescence polarization, uHTS; Neuropilin-1 (Homo sapiens), O14786; FAM-RPARPAR peptide binding to NRP-1; inhibition, % at 25 µM; hit rate 0.85% among 360,000; AID 602438, 2012;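 active = inhibition or corrected inhibition above about 18%, plus a signal ratio from 0.5 to 1.5, limit read from the data, passing the limit was not always enough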
Myeloid diff 2 – induction of myeloid progenitor differentiation, primary screen, cell-based, flow cytometry, MLPCN library. ER-HoxA9 myeloid progenitors, lysozyme-GFP differentiation. calls only at 10 µM. hit rate 1% among 360,000;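 active = normalized GFP-positive differentiation at or above the plate's own cutoff, the solvent-only control mean plus 3 SD; inconclusive = no clear call, values can overlap the other calls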;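 note: cells exposed to compound for four days before flow analysis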
ABCB6 inh MLPCN – ABCB6 transporter inhibitors, primary screen, K562-ABCB6 cells, flow cytometry, MLPCN library. hit rate 0.19% among 360,000. K562-ABCB6 porphyrin accumulation, 1 h; hits give low values. ATP-binding cassette sub-family B member 6 (Homo sapiens), Q9NP58. fluorescence ratio to DMSO, % at 10 µM;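 active = fluorescence ratio to DMSO below 75%, the collection mean minus 3 SD; inconclusive = too few cells collected in the well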;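 note: signal is porphyrin accumulated inside mitochondria; lower ratio means ABCB6 inhibition with less porphyrin fluorescence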
ATG4B inhibitor – ATG4B protease inhibitors, primary screen, biochemical, fluorescence, uHTS. hit rate 0.51% among 340,000. inhibition, % at 8.33 µM. Cysteine protease ATG4B (Homo sapiens), Q9Y4P1. AID 504462, 2011. ATG4B cleavage of LC3-PLA2, NBD-HPC fluorescence, 1 h; in the data active = inhibition above about 40%
Target sequence (Q9Y4P1 whole entry, looked up): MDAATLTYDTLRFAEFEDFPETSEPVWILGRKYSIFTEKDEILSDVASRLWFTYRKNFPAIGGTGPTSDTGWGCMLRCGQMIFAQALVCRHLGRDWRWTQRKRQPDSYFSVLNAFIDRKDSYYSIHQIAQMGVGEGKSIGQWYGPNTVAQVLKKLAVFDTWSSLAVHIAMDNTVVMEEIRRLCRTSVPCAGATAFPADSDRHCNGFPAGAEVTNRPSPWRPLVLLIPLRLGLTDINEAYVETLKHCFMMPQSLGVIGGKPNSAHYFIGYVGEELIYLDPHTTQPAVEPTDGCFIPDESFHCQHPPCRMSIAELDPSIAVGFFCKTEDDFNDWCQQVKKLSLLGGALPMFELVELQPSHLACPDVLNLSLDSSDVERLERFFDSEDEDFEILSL
Arr AP2 block – inhibitors of beta-arrestin/AP2 binding, primary screen, biochemical, GPCR trafficking, flow cytometry; AID 504490, 2011; beta-arrestin 1 C-terminal peptide binding to AP2 beta2-adaptin appendage (human); inhibition, % at 10 µM; FITC-arrestin peptide / GST-AP2 beads; AP2 beta2 appendage carries R879A mutation; hit rate 0.31% among 340,000;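 active = inhibition above a set limit, near 3 SD of compounds lacking own fluorescence, cut at about 54% in these data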
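Material – GST-tagged AP2 beta2-adaptin appendage (R879A) on 4 µm glutathione beads · Probe or stimulus – fluorescein-tagged arrestin peptide at 50 nM final · Timing – 12 min plus 1 h, RT · Detection – bead flow cytometry, FITC channel · Read-out basis – inhibition as reduced fluorescein signal on beads, percent · Medium – PBS plus Tween 20 (0.05%) and BSA (0.1%)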
Exocytosis inh – LAMP-1 surface exposure blockers, TALL-104 cells – cell-based, flow cytometry, MLPCN library, primary screen | TALL-104 LAMP-1 surface exposure; cells stimulated with thapsigargin and PMA | inhibition, % at 10 µM | hit rate 0.66% among 360,000 | AID 651702, 2012;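 active = inhibition above about 55%, limit read from the data; inconclusive = no clear call, values can overlap the other calls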
ATG4B confirm – ATG4B protease inhibitors, retest, confirmation, biochemical, fluorescence, single concentration; shares compounds with ATG4B inhibitor; ATG4B protease fluorescent substrate cleavage assay; inhibition, % at 8.33 µM; hit rate 92% among 320; in the data active = inhibition above about 39%
PLA2 ctr – PLA2 enzyme inhibition, counter-screen for ATG4B inhibitor project, biochemical, single concentration, uHTS hits; AID 588402, 2011; inhibition, % at 8.33 µM; hit rate 66% among 1,600; purified PLA2, NBD-C6-HPC fluorescence, 45 min; shares compounds with ATG4B inhibitor; in the data active = inhibition above about 50%
Target sequence (P04054 whole entry, looked up): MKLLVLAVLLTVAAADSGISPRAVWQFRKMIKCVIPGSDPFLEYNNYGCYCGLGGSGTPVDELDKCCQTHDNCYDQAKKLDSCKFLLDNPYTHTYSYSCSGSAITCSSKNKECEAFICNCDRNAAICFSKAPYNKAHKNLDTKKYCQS
Each line names hits and unclear results; the compound was inactive in the other large screens (follow-up assays come after a bar, where shown). The list is not random: actives were taken first. Their share in the collection is about 3.3%.

Cc1cc(OC(=O)c2c(F)cc(F)cc2F)nc(C)n1	none
CCn1cc(C(=O)OCC(=O)c2cc(C)n(-c3cccc(C(F)(F)F)c3)c2C)c(=O)c2ccc(C)nc21	ATG4B inhibitor 75.2 | PLA2 ctr 67.2
Fc1ccc2[nH]c3c(NCc4ccccc4)ncnc3c2c1	ATG4B inhibitor 50 | PLA2 ctr 65
O=C(CCNC(=O)c1ccccc1Cl)NC1=NCCS1	none
N#Cc1ccc(OCc2nnc(SCC(=O)c3ccccc3)n2-c2ccccc2)cc1	CendR NRP1 mod 30.7, ATG4B inhibitor 46.1 | PLA2 ctr 56.7
O=[N+]([O-])c1ccc(N/N=C/c2sc(N3CCOCC3)nc2-c2ccccc2)c(S(=O)(=O)Nc2ccccc2Cl)c1	ATG4B inhibitor 62 | PLA2 ctr inactive
Nc1ccc(C2=Nc3cccc4cccc(c34)N2)cc1	none
Cc1c(Cl)cccc1NC(=O)Nc1cc(C(C)(C)C)on1	ATG4B inhibitor 77.6 | PLA2 ctr 83.7
CCOC(=O)c1cc(-c2ccccc2)nn1CCC#N	none
Nc1nnc(Cc2ccc(Cl)cc2Cl)s1	ATG4B inhibitor 71 | PLA2 ctr 76
c1ccc(Nc2nc(-c3ccccc3)nc3ccccc23)cc1	none
CCCCN(C)CCCNC(=O)CN1C(=O)COc2ccc(S(=O)(=O)N3CCOCC3)cc21	none
CC(=O)/C(=N\Nc1cccc(Cl)c1)Sc1cccc2cccnc12	none
Cc1cccc(N=C2NC(=O)/C(=C/C=C/c3ccco3)S2)c1C	ATG4B inhibitor 83.2 (no result: Arr AP2 block) | PLA2 ctr 51.2
O=C(CCl)Nc1nc(-c2ccco2)c(-c2ccco2)s1	none
COc1ccc(-c2oc3ccccc3c2C(=O)OCc2ccccc2)cc1	none
COc1ccc(-c2n[nH]c(C(F)(F)F)c2-c2cc3ccccc3o2)c(O)c1	ATG4B inhibitor 57.6 | ATG4B confirm 63.5 | PLA2 ctr inactive
Cc1cn([C@H]2C[C@H](O)[C@@H](CNCc3ccc4ncccc4c3)O2)c(=O)[nH]c1=O	none (no result: ATG4B inhibitor, Arr AP2 block)
Cc1cc(Cl)ccc1OCCCC(=O)OCC(=O)Nc1cccc(S(N)(=O)=O)c1	none
CCC(C)[C@H](NC(=O)N1CC(=O)Nc2ccccc21)C(=O)N[C@@H](C(=O)O)c1ccccc1 (some centres undefined)	none
O=C(O)c1cccc(CSc2nc(-c3ccc(Cl)cc3)cc(C(F)(F)F)n2)c1	ATG4B inhibitor 52 | ATG4B confirm 62 | PLA2 ctr inactive
CCOc1ccccc1N(CC(=O)N1CCc2ccccc2C1)S(C)(=O)=O	none
COc1ccc(C(=O)NC(=S)Nc2ccc(CN3CCOCC3)cc2)cc1OC	none
COc1ccc(/C=C2\SC(=S)N(CCC(=O)Nc3ccccc3C(=O)O)C2=O)cc1	none
O=C1/C(=C\c2cccc(O)c2O)SC(=S)N1Cc1ccccc1	ATG4B inhibitor 74.0 | PLA2 ctr 88.7
Cc1noc(C)c1CSc1nc2ccccc2c(=O)n1-c1ccc(F)cc1F	Myeloid diff 2 inconclusive, ATG4B inhibitor 59.0 | PLA2 ctr 66.7
Cc1ccc(NC(=O)C2CCN(c3ncnc4c3nc3n4CCCCC3)CC2)cc1Cl	Myeloid diff 2 inconclusive, ATG4B inhibitor 60.2 | PLA2 ctr 68.5
O=C(O)CN1C(=O)/C(=C\c2cc(Br)ccc2OCc2ccc(Cl)cc2)SC1=S	ATG4B inhibitor 51.9 | ATG4B confirm 53.5 | PLA2 ctr inactive
CC1(C)OC2C(O1)[C@@H](CO)O[C@H]2n1cnc2c(N)ncnc21 (some centres undefined)	none
Cc1ccc(-c2csc(NC(=O)c3ccccc3F)c2C(=O)O)cc1	ATG4B inhibitor 55.4 | PLA2 ctr 58.1
CCCCCCCCCCC[N+](C)(C)CC/C=C1/c2ccccc2Sc2ccc(Cl)cc21	ATG4B inhibitor 46.8 | PLA2 ctr 52.5
CCN1CCN(c2ccc(S(=O)(=O)N3CCCCC3)cc2NC(=O)c2cccc(Cl)c2)CC1	none
Cc1noc(/C=C/c2ccco2)c1S(=O)(=O)N1CCC(C(=O)N2CCc3ccccc3C2)CC1	ATG4B inhibitor 73.4 | PLA2 ctr 75.2
O=C(Cc1ccc([N+](=O)[O-])cc1)N1CCCCCC1	none
CSc1ccccc1OCc1cc(C(=O)N2CCc3sccc3C2)no1	ATG4B inhibitor 72.1 | PLA2 ctr 78.5
OC(c1cc(-c2ccc(Cl)cc2)nc2ccccc12)C1CCCCN1 (centres undefined)	ATG4B inhibitor 41.8 | PLA2 ctr 52.3
O=C(Nc1nc(COc2ccccc2)cs1)c1ccccc1F	ATG4B inhibitor 54.4 | PLA2 ctr inactive
O=C(O)CCC(=O)NCCc1cccc(Cl)c1	none
CC1=C(C)C(OCCCl)N(c2cc(O)c(Cl)cc2F)C1=O (centres undefined)	none
O=C(CCn1cccc1)NCCc1ccc(Cl)cc1	none
CC1(C)CC(Cc2ccc(C(F)(F)F)cn2)N(C(=O)OC(C)(C)C)C1 (centres undefined)	none (no result: ABCB6 inh MLPCN, ATG4B inhibitor, Arr AP2 block)
Cc1ccc(-n2c(SCC(=O)N/N=C/c3c(C)nn(-c4ccccc4)c3C)nc3ccccc3c2=O)cc1	ATG4B inhibitor 40 | ATG4B confirm 78 | PLA2 ctr inactive
Nc1ncc(Br)cc1S(=O)(=O)Nc1cc(C(F)(F)F)cc(C(F)(F)F)c1	ATG4B inhibitor 57.0 | ATG4B confirm 56.4 | PLA2 ctr inactive
O=c1[nH]c(=S)[nH]c2c1C(c1ccc(Br)cc1)c1c([nH]c(=S)[nH]c1=O)O2	ATG4B inhibitor 53.1 | ATG4B confirm inactive | PLA2 ctr inactive
Cc1ccc(NC(=O)c2cc(-c3cc(C)c(C)cc3O)n[nH]2)cc1C	none
CCOC(=O)C1(Cc2ccccc2)CCCN(C(=O)c2cn[nH]c2)C1 (centres undefined)	none
CCS(=O)(=O)N1Cc2ccccc2CC1C(=O)Nc1nnc(SCc2c(Cl)cccc2Cl)s1 (centres undefined)	ATG4B inhibitor 74 | PLA2 ctr 64
O=C(CSc1nnc(COc2ccc(Cl)cc2)n1Cc1ccco1)c1ccccc1F	ATG4B inhibitor 44.0 | ATG4B confirm 56.6 | PLA2 ctr inactive
